Drawing on PubChem BioAssay AID624466 (The Scripps Research Institute Molecular Screening Center, 2012), this text covers inhibition for 54 compounds.

The whole screen tested about 360,000 compounds, of which about 5,400 (1.5%) were called active. The entries come from a sample that favours actives as a whole. Values without a mark were called inactive.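 How the source made its calls: active means inhibition above a per-plate cutoff, the mean inhibition of test compounds on that plate plus 3 SD (cut at about 49% in these data); inactive means the rest.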

Sequence of Trace amine-associated receptor 1 (Homo sapiens) (Q96RJ0 whole entry, looked up): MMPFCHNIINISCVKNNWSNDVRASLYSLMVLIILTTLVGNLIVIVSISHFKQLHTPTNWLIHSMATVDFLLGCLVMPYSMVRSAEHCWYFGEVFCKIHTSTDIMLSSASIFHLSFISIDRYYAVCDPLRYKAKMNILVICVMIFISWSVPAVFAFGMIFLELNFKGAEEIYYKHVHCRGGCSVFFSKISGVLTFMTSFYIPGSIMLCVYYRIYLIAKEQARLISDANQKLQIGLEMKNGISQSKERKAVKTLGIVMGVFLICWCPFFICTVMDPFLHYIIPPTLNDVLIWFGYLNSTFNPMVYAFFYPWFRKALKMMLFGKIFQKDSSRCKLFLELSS

This test has as its target Trace amine-associated receptor 1 (Homo sapiens) (UniProt Q96RJ0). The test can be described thus: human TAAR1 antagonists, primary screen, Fluo-8 calcium fluorescence, CHO RD-HGA16 cells (AID 624466).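 Further: 0% = DMSO plus EC80 beta-PEA response and 100% = DMSO alone without agonist.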 The following applies: CHO RD-HGA16 TAAR1, Fluo-8 calcium fluorescence, antagonist; at 3 µM; stronger effect = higher value. The essentials: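 System: RD-HGA16 CHO cells with stable hTAAR1 and Gα16 | Probe or stimulus: EC80 β-phenethylamine stimulus | Dosing: 3 µM, single point | Times: Dye loading 75 min at 37 °C, then 30 min room temperature | Measured by: Fluo-8 calcium-sensitive fluorescence | Read-out basis: % inhibition of agonist calcium response | Replicates: n of 1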
On to `COC(=O)[C@H]1Cc2cnoc2C[C@]1(C)C(=O)O`, for which the inhibition – broadly, the relative decrease from the control value, in per cent – is -4.37%.
The result for `O=[N+]([O-])c1cc([N+](=O)[O-])c2cccnc2c1O` reads 2.43%; that for `COc1ccc(CC(=O)Nc2c(C(N)=O)oc3ccccc23)cc1`, 62.3% (active); that for `COc1cc(NC(=O)c2cc(-c3ccc(F)cc3OC(C)C)n[nH]2)cc(OC)c1OC`, 47.6%.
Regarding `O=C(O)c1ccccc1-c1ccccc1C(=O)Nc1nccs1`, the inhibition was -18.3%.
On to `CCN1CCc2c(C#N)c(NCc3ccccc3)nc(NCCO)c2C1`, for which the inhibition was 106% (active).
The result for `CCOc1ccc(NC(=O)CN(C)C(=O)c2c(C)noc2C)cc1OCC` reads -17.5%.
The result for `CCOc1ccc(NS(=O)(=O)c2cc(C)c(C)cc2C)cc1` reads 18.6%; that for `COc1ccc(CNC(=O)COc2ccccc2C(=O)c2cnn(-c3ccccc3)c2)cc1OC`, 54% (active).
On to `O=S1(=O)c2ccc(Br)cc2-n2nncc2CN1Cc1cccc(Cl)c1`, for which the inhibition is 3.33%.
Under `Cc1nc2ccccc2n1CC(=O)N/N=C/c1cccs1` stands 56.9% (active); under `CCCCCCCCN1C(=O)[C@@H](CC(=O)NCc2ccccc2)C[C@@]2(C(=O)OC)C1=C[C@H](C(C)(C)C)O[C@@H]2C`, -4.61%; under `CCN1CCN(CCNC(=O)c2ccc(/C=C3/Sc4ccccc4N(Cc4cccc(C)c4)C3=O)cc2)CC1`, 61.5% (active).
The result for `CCN(CC)CCN(C)C(c1ccnc2ccccc12)c1nnnn1-c1ccc2c(c1)OCCO2` (centres undefined) reads 4.47%; that for `O=C(C(=O)N1CCC(CNS(=O)(=O)Cc2ccccc2)CC1)c1cc2ccccc2o1`, -11.1%.
As for `CC(=O)Nc1ccc(NC(=O)C2CCCN(S(=O)(=O)c3ccc(Cl)cc3)C2)cc1` (centres undefined), the inhibition was 9.58%.
Under `COc1ccc(CN(CC(=O)NC2CCCC2)C(=O)CCC(=O)Nc2cc(C)on2)cc1` stands -2.7%.
The result for `O=C(CCc1ccccc1)NNC(=O)COc1ccc(Cl)cc1` reads -2.05%.
`C=CC[C@@H](CC(=O)N[C@H](CO)Cc1ccccc1)C(=O)N[C@H](C)COC(=O)[C@@H](CC=C)Cc1ccc(F)cc1`: the inhibition is 38%.
Under `COc1cc(NS(=O)(=O)c2ccc(N/C=C(\C=O)c3nc4cc(Cl)ccc4o3)cc2)nc(OC)n1` stands 16.2%; under `CCOC(=O)[C@]12CCC=C1N(Cc1cccc3ccccc13)C(=O)[C@H](CC(=O)NCc1cccc(C(F)(F)F)c1)C2`, -4.64%.
`COc1ccc(CCNC(=O)C(=O)NCC2OCCN2S(=O)(=O)c2ccc(OC)c(C)c2)cc1` (centres undefined): the inhibition is 53.6% (active).
With `COC(=O)c1cc(NC(=O)c2cccnc2)ccc1N1CCOCC1`, the inhibition is -22%.
Under `O=C(NCc1ccccc1)C1c2ccccc2OCC(=O)N1CCCN1CCOCC1` (centres undefined) stands -17.4%; under `COc1ccc(CNC(=O)CN2C(=O)c3ccccc3S2(=O)=O)cc1`, 17.9%; under `Cc1ccccc1S(=O)(=O)N1[C@@H](c2cccc(Cl)c2)C(C(=O)O)=CC[C@H]1c1ccc(Cl)cc1`, 50.1% (active).
The result for `O=C(Nc1ccccn1)C1CCN(S(=O)(=O)c2ccccc2)CC1` reads 0.4%; that for `NS(=O)(=O)c1ccc(CNC(=O)c2cccc(S(=O)(=O)N3CCc4ccccc43)c2)cc1`, -6.37%; that for `C=CCc1cc(S(=O)(=O)c2ccc(O)c(CC=C)c2)ccc1O`, 56.9% (active).
For `NC(=O)C1CCN(C(=O)c2ccc3c(=O)n(Cc4cccc(Br)c4)c(=S)[nH]c3c2)CC1`, the inhibition was -0.46%.
Under `COC(=O)[C@]12C[C@H](CC(=O)NCCC(C)C)C(=O)N(CCc3ccc(OC)c(OC)c3)C1=C[C@H](C(C)(C)C)O[C@@H]2C` stands -15.9%.
Under `CC(C)CC1NC(=O)c2cc(Cl)ccc2-n2c1nc1ccccc1c2=O` (centres undefined) stands -6.66%; under `CCCCCc1c(-c2ccc(OC)c(OC)c2)ncn1CCc1ccccc1OC`, 73.9% (active); under `Cc1ccccc1NC(=O)Cc1nc(COC(=O)c2cccnc2Cl)cs1`, 10.4%.
In the case of `O=C(CN1CCN(S(=O)(=O)c2cccc(Cl)c2)CC1)N1CCCCC1`, the inhibition is 6.11%.
On to `COC(=O)C1=C(C)N(Cc2cccc(C(F)(F)F)c2)C(=NCc2cccc(C(F)(F)F)c2)NC1c1ccccc1C(F)(F)F` (centres undefined), for which the inhibition was -30.9%.
Under `Cc1ccc(NC(=O)c2ccc(CSc3ncnc4nc[nH]c34)cc2)c(C)c1` stands 56.7% (active); under `CCCCCCCCNS(=O)(=O)CCNC1CCCCC1`, -6.98%.
For `CCCCn1nc(C(=O)Nc2cccc(C(=O)NC3CC3)c2)c2ccccc2c1=O`, the inhibition is 48.7% (active).
The result for `CCCc1nc2ccccc2n1C(C)C(=O)NC(C)(C)C` (centres undefined) reads -0.35%; that for `CC(C)Nc1nnc(SC(C)C(=O)N(C)C2CCCCC2)s1` (centres undefined), -5.6%; that for `O=C1CCN(Cc2ccccc2)CCN1[C@H](CSc1ccccc1)c1ccccc1`, 15.6%.
For `O=C(NC1CCCC1)C1c2ccccc2OCC(=O)N1Cc1ccccc1` (centres undefined), the inhibition was -5.5%.
Under `COc1cccc(N(C(=O)C2COc3ccccc3O2)C(C(=O)NC2CCCCC2)c2ccc(O)cc2)c1` (centres undefined) stands -14.6%; under `COc1ccc(CCNC(=O)C2CCCN(S(=O)(=O)c3ccc(OC)cc3)C2)cc1` (centres undefined), 5.88%.
Under `CC(C)OCCCNc1ncnc2c1[nH]c1ccc(F)cc12` stands 51.5% (active); under `CCc1ccc(NC(=O)Nc2ccncc2)cc1`, 6.77%.
Under `CCCc1ccc(OCC(=O)NNC(=S)NC(=O)c2ccco2)cc1` stands 74.2% (active).
In the case of `O=C(NCc1ccccn1)[C@@H]1CCCN1C(=O)[C@@H]1CCCN1C(=O)c1ccccc1`, the inhibition was -3.32%.
For the compound `CSCCC(NC(=O)COc1ccccc1)C(=O)Nc1ccc(C)cc1` (centres undefined), the inhibition is -10.3%.
The result for `C[C@H](CO)N1C[C@H](C)[C@H](CN(C)C(=O)Nc2ccc(C(F)(F)F)cc2)Oc2c(NC(=O)c3ccncc3)cccc2C1=O` reads 3.31%; that for `COC(=O)COc1ccc(S(=O)(=O)N2CCOCC2)cc1`, -11.5%.
Regarding `COc1ccc(CNC(=O)COC(=O)c2c(C)nn(-c3ccccc3)c2C)cc1OC`, the inhibition is -1.94%.
On to `CCCCNC(=O)CSc1nc2ccc(NC(=O)CSc3nnc(COc4ccccc4C)n3C)cc2s1`, for which the inhibition is 23.6%.
